Data from BindingDB's records for doi:10.1021/acs.jmedchem.9b01336 (University of Naples Federico II, 2020).

Legend:
[1] = Inhibition of RET isoform 15 C634R mutant (unknown origin) expressed in mouse BAF3 cells assessed as reduction in cell proliferation supplemented with fresh medium containing compound for every 2 to 3 days and measured daily
[2] = molecular target: T1, Proto-oncogene tyrosine-protein kinase receptor Ret (Homo sapiens, UniProt P07949); assay: Inhibition of RET isoform 9 C634W mutant in human TT cells assessed as reduction in cell proliferation supplemented with fresh medium containing compound for every 2 to 3 days and measured during compound dosing
Procedure, shortened: (§1)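 TT (200000/well) or MZ-CRC-1 (100000/well) seeded in 10% FCS; drug or vehicle from next day, refreshed every 2–3 days; counted every 2–3 days; IC50 by curve fitting of last-day growth.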
Target sequence in this assay (P07949 29-1114 C634W limits assumed): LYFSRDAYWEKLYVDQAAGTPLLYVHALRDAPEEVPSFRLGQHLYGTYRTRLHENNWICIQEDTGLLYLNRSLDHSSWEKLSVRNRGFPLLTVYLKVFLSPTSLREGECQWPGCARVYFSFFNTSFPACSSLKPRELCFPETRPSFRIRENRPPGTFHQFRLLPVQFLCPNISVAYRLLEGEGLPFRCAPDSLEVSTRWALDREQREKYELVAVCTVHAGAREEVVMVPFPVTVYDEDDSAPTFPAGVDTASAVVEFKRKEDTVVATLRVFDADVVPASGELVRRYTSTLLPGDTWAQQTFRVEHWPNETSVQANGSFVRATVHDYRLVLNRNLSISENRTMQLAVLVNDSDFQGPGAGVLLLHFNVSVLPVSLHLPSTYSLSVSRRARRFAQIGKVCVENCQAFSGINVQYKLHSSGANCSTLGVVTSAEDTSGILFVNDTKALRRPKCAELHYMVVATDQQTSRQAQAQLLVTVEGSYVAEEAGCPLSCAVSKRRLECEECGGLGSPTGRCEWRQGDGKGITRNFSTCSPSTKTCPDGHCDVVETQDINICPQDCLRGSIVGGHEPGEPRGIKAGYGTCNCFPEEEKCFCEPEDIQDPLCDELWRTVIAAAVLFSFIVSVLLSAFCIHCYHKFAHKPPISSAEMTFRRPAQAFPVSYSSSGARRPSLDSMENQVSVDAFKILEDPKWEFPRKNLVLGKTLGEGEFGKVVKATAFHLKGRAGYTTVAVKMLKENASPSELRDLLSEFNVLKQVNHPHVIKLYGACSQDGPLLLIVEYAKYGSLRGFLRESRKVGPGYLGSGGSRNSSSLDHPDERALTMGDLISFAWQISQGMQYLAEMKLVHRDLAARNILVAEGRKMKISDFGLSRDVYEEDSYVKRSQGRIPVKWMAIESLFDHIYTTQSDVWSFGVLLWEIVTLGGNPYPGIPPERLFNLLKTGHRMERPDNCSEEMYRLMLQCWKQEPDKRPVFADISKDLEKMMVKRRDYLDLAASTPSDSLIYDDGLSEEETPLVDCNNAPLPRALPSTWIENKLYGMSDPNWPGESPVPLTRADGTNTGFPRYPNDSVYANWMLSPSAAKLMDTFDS

[3] = molecular target: T1, Proto-oncogene tyrosine-protein kinase receptor Ret; assay: Inhibition of CCDC6/RET in human LC2/ad cells assessed as reduction in cell proliferation supplemented with fresh medium containing compound for every 2 to 3 days and measured during compound dosing
Target sequence in this assay (P07949 whole entry, looked up, canonical isoform): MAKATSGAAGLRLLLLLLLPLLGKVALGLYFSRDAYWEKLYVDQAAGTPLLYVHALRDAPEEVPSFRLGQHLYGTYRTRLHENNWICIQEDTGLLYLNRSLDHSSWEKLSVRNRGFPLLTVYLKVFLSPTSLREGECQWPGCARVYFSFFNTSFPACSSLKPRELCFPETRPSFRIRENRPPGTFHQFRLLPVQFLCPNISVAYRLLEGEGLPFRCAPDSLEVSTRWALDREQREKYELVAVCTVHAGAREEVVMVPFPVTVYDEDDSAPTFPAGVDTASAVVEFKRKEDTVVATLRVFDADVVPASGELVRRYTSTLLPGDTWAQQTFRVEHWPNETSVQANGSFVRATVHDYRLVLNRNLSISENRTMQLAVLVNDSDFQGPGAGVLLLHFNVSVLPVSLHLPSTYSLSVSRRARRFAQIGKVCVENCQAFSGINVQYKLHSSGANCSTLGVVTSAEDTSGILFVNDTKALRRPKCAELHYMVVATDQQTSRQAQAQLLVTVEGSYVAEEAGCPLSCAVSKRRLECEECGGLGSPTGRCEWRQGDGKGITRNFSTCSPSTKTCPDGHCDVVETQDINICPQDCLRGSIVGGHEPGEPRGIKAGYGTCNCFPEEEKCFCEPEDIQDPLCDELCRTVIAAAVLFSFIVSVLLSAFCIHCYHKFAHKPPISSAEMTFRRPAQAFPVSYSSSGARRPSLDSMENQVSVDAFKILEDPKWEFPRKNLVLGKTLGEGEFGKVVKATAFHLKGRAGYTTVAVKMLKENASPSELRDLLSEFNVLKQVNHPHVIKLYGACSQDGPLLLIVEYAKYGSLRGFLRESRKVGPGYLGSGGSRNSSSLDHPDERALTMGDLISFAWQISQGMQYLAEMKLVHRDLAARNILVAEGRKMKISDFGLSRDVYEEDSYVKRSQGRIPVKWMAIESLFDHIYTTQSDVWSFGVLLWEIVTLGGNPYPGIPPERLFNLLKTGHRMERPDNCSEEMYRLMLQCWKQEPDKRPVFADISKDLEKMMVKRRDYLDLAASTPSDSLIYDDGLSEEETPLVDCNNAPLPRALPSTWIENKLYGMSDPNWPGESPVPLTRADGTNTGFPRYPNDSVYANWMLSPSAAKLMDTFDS

[4] = Inhibition of RET isoform 9 C634Y mutant (unknown origin) expressed in mouse NIH/3T3 cells assessed as reduction in cell proliferation supplemented with fresh medium containing compound for every 2 to 3 days measured at 2 days interval during compound dosing
[5] = Inhibition of RET isoform 15 M918T mutant (unknown origin) expressed in mouse BAF3 cells assessed as reduction in cell proliferation supplemented with fresh medium containing compound for every 2 to 3 days and measured daily
[6] = molecular target: T1, Proto-oncogene tyrosine-protein kinase receptor Ret; assay: Inhibition of CCDC6/RET in human TPC1 cells assessed as reduction in cell proliferation supplemented with fresh medium containing compound for every 2 to 3 days and measured during compound dosing
Target sequence in this assay (P07949 whole entry, looked up, canonical isoform): as above

[7] = molecular target: T1, Proto-oncogene tyrosine-protein kinase receptor Ret; assay: Inhibition of RET isoform 9 M918T mutant in human MZ-CRC-1 cells assessed as reduction in cell proliferation supplemented with fresh medium containing compound for every 2 to 3 days and measured during compound dosing
Procedure, shortened: as §1
Target sequence in this assay (P07949 29-1114 M918T limits assumed): as the sequence (P07949 29-1114 C634W limits assumed) above, with W606C, M890T counted along it

CC(C)(C)c1cc(NC(=O)Cc2ccc(-n3cnc4cc(-c5ccc(S(C)(=O)=O)cc5)ccc43)cc2)no1
IC50 [1]: 1.7 nM | IC50 [2]: 0.67 nM | IC50 [3]: 0.67 nM | IC50 [4]: 4.2 nM | IC50 [5]: 1.6 nM | IC50 [6]: 0.67 nM | IC50 [7]: 0.67 nM
